Assay results from ChEMBL document CHEMBL1123716, “Synthesis and tumor uptake of 5-halo-1-(2'-fluoro-2'-deoxy-beta-D-ribofuranosyl)[2-14C]uracils” (J Med Chem, 1987).
Where “and” joins values, the source holds several entries; their conditions need not be identical. Equal entries are not always repeated. Blank lines part the entries; values can stand above or below the molecule they belong to.

How the values were obtained:
Conditions in all cases: in vivo
Mus musculus [1] = test: Tissue distribution in BDF1 female mice bearing an implanted lewis lung tumor after intravenous injection in lung at 0.5 h.; type: ADME, organism-based
Method in brief: (§1)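 Female BDF₁ mice (18–20 g) carrying transplanted Lewis lung tumor received 23–193 kBq of the [2-¹⁴C]-labeled nucleoside in normal saline via tail vein. The compound was stored as a dry film and reconstituted just before use. Animals were killed at set times, and tissue ¹⁴C was measured by combustion and liquid scintillation. Values are mean ± SD % injected dose per gram of wet tissue, n = 6.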

Mus musculus [2] = test: Tissue distribution in BDF1 female mice bearing an implanted lewis lung tumor after intravenous injection in lung at 1 h.; type: ADME, organism-based; method in brief: as §1
Mus musculus [3] = test: Tissue distribution in BDF1 female mice bearing an implanted lewis lung tumor after intravenous injection in lung at 2 h.; type: ADME, organism-based; method in brief: as §1
Mus musculus [4] = test: Tissue distribution in BDF1 female mice bearing an implanted lewis lung tumor after intravenous injection in lung at 24 h.; type: ADME, organism-based; method in brief: as §1
Mus musculus [5] = test: Tissue distribution in BDF1 female mice bearing an implanted lewis lung tumor after intravenous injection in lung at 4 h; type: ADME, organism-based; method in brief: as §1
Mus musculus [6] = test: Tissue distribution in BDF1 female mice bearing an implanted lewis lung tumor after intravenous injection in muscle at 0.5 h.; type: ADME, organism-based; method in brief: as §1
Mus musculus [7] = test: Tissue distribution in BDF1 female mice bearing an implanted lewis lung tumor after intravenous injection in muscle at 1 h.; type: ADME, organism-based; method in brief: as §1
Mus musculus [8] = test: Tissue distribution in BDF1 female mice bearing an implanted lewis lung tumor after intravenous injection in muscle at 2 h.; type: ADME, organism-based; method in brief: as §1
Mus musculus [9] = test: Tissue distribution in BDF1 female mice bearing an implanted lewis lung tumor after intravenous injection in muscle at 24 h.; type: ADME, organism-based; method in brief: as §1
Mus musculus [10] = test: Tissue distribution in BDF1 female mice bearing an implanted lewis lung tumor after intravenous injection in skin at 0.5 h.; type: ADME, organism-based, Skin of body; method in brief: as §1
Mus musculus [11] = test: Tissue distribution in BDF1 female mice bearing an implanted lewis lung tumor after intravenous injection in skin at 4 h.; type: ADME, organism-based, Skin of body; method in brief: as §1
Mus musculus [12] = test: Tissue distribution in BDF1 female mice bearing an implanted lewis lung tumor after intravenous injection in skin at 8 h.; type: ADME, organism-based, Skin of body; method in brief: as §1
Mus musculus [13] = test: Tissue distribution in BDF1 female mice bearing an implanted lewis lung tumor after intravenous injection in bone at 4 h.; type: ADME, organism-based
Method in brief: (§2)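 Female BDF1 mice (18–20 g) with implanted Lewis lung tumor received the 2-14C compound by tail vein, 23–193 kBq in normal saline, reconstituted from a dry film just before use. Animals were killed at set times and tissues taken for 14C counting by combustion and liquid scintillation. Values are percent injected dose per gram wet tissue, mean ± standard deviation, six animals.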

Mus musculus [14] = test: Tissue distribution in BDF1 female mice bearing an implanted lewis lung tumor after intravenous injection in bone at 8 h.; type: ADME, organism-based; method in brief: as §2
Mus musculus [15] = test: Tissue distribution in BDF1 female mice bearing an implanted lewis lung tumor after intravenous injection in git(Section of intestine) at 0.25 h.; type: ADME, organism-based; method in brief: as §2
Mus musculus [16] = test: Tissue distribution in BDF1 female mice bearing an implanted lewis lung tumor after intravenous injection in git(Section of intestine) at 0.5 h.; type: ADME, organism-based; method in brief: as §2
Mus musculus [17] = test: Tissue distribution in BDF1 female mice bearing an implanted lewis lung tumor after intravenous injection in git(Section of intestine) at 1 h.; type: ADME, organism-based; method in brief: as §2
Mus musculus [18] = test: Tissue distribution in BDF1 female mice bearing an implanted lewis lung tumor after intravenous injection in git(Section of intestine) at 24 h.; type: ADME, organism-based; method in brief: as §2
Mus musculus [19] = test: Tissue distribution in BDF1 female mice bearing an implanted lewis lung tumor after intravenous injection in bone at 1 h.; type: ADME, organism-based; method in brief: as §2
Mus musculus [20] = test: Tissue distribution in BDF1 female mice bearing an implanted lewis lung tumor after intravenous injection in git(Section of intestine) at 4 h.; type: ADME, organism-based; method in brief: as §2
Mus musculus [21] = test: Tissue distribution in BDF1 female mice bearing an implanted lewis lung tumor after intravenous injection in git(Section of intestine) at 8 h.; type: ADME, organism-based; method in brief: as §2
Mus musculus [22] = test: Tissue distribution in BDF1 female mice bearing an implanted lewis lung tumor after intravenous injection in heart at 1 h.; type: ADME, organism-based; method in brief: as §2
Mus musculus [23] = test: Tissue distribution in BDF1 female mice bearing an implanted lewis lung tumor after intravenous injection in heart at 4 h.; type: ADME, organism-based; method in brief: as §2
Mus musculus [24] = test: Tissue distribution in BDF1 female mice bearing an implanted lewis lung tumor after intravenous injection in heart at 8 h.; type: ADME, organism-based; method in brief: as §2
Mus musculus [25] = test: Tissue distribution in BDF1 female mice bearing an implanted lewis lung tumor after intravenous injection in kidney at 2 h.; type: ADME, organism-based; method in brief: as §2
Mus musculus [26] = test: Tissue distribution in BDF1 female mice bearing an implanted lewis lung tumor after intravenous injection in kidney at 8 h.; type: ADME, organism-based; method in brief: as §1
Mus musculus [27] = test: Tissue distribution in BDF1 female mice bearing an implanted lewis lung tumor after intravenous injection in liver at 0.5 h.; type: ADME, organism-based; method in brief: as §1
Mus musculus [28] = test: Tissue distribution in BDF1 female mice bearing an implanted lewis lung tumor after intravenous injection in liver at 1 h.; type: ADME, organism-based; method in brief: as §1
Mus musculus [29] = test: Tissue distribution in BDF1 female mice bearing an implanted lewis lung tumor after intravenous injection in liver at 4 h.; type: ADME, organism-based; method in brief: as §1
Mus musculus [30] = test: Tissue distribution in BDF1 female mice bearing an implanted lewis lung tumor after intravenous injection in liver at 8 h.; type: ADME, organism-based; method in brief: as §1
Mus musculus [31] = test: Tissue distribution in BDF1 female mice bearing an implanted lewis lung tumor after intravenous injection in blood at 0.25 h; type: ADME, organism-based; method in brief: as §2
Mus musculus [32] = test: Tissue distribution in BDF1 female mice bearing an implanted lewis lung tumor after intravenous injection in blood at 1 h.; type: ADME, organism-based; method in brief: as §2
Mus musculus [33] = test: Tissue distribution in BDF1 female mice bearing an implanted lewis lung tumor after intravenous injection in blood at 2 h.; type: ADME, organism-based; method in brief: as §2
Mus musculus [34] = test: Tissue distribution in BDF1 female mice bearing an implanted lewis lung tumor after intravenous injection in blood at 8 h.; type: ADME, organism-based; method in brief: as §2
Mus musculus [35] = test: Tissue distribution in BDF1 female mice bearing an implanted lewis lung tumor after intravenous injection in stomach at 1 h.; type: ADME, organism-based; method in brief: as §1
Mus musculus [36] = test: Tissue distribution in BDF1 female mice bearing an implanted lewis lung tumor after intravenous injection in stomach at 2 h.; type: ADME, organism-based; method in brief: as §1
Mus musculus [37] = test: Tissue distribution in BDF1 female mice bearing an implanted lewis lung tumor after intravenous injection in stomach at 24 h.; type: ADME, organism-based; method in brief: as §1
Mus musculus [38] = test: Tissue distribution in BDF1 female mice bearing an implanted lewis lung tumor after intravenous injection in stomach at 4 h.; type: ADME, organism-based; method in brief: as §1
Mus musculus [39] = test: Tissue distribution in BDF1 female mice bearing an implanted lewis lung tumor after intravenous injection in tumor at 0.5 h.; type: ADME, organism-based
Method in brief: (§3)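 Female BDF1 mice (18–20 g) carrying a transplanted Lewis lung tumor were given 23–193 kBq of the [2-14C]-labelled nucleoside in normal saline by tail vein. Animals were killed at set times. Tissue 14C was counted by liquid scintillation, after combustion or directly. Values are percent of injected dose per gram wet tissue, as mean ± standard deviation of six animals.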

Mus musculus [40] = test: Tissue distribution in BDF1 female mice bearing an implanted lewis lung tumor after intravenous injection in tumor at 8 h.; type: ADME, organism-based; method in brief: as §3
Mus musculus [41] = test: Tissue distribution in BDF1 female mice bearing an implanted lewis lung tumor after intravenous injection in kidney at 0.5 h.; type: ADME, organism-based; method in brief: as §2
Mus musculus [42] = test: Tissue distribution in BDF1 female mice bearing an implanted lewis lung tumor after intravenous injection in muscle at 8 h.; type: ADME, organism-based; method in brief: as §1
Mus musculus [43] = test: Tissue distribution in BDF1 female mice bearing an implanted lewis lung tumor after intravenous injection in kidney at 4 h.; type: ADME, organism-based; method in brief: as §1
Mus musculus [44] = test: Tissue distribution in BDF1 female mice bearing an implanted lewis lung tumor after intravenous injection in skin at 24 h.; type: ADME, organism-based, Skin of body; method in brief: as §1

Tissue distribution (Mus musculus [1]): 1.43
Tissue distribution (Mus musculus [2]): 0.51
Tissue distribution (Mus musculus [3]): 0.07
Tissue distribution (Mus musculus [4]): 0.005
Tissue distribution (Mus musculus [5]): 0.02
Tissue distribution (Mus musculus [6]): 1.06
Tissue distribution (Mus musculus [7]): 0.37
Tissue distribution (Mus musculus [8]): 0.06
Tissue distribution (Mus musculus [9]): 0.004
Tissue distribution (Mus musculus [10]): 1.18
Tissue distribution (Mus musculus [11]): 0.11
Tissue distribution (Mus musculus [12]): 0.01
Tissue distribution (Mus musculus [13]): 0.07
Tissue distribution (Mus musculus [14]): 0.03
Tissue distribution (Mus musculus [15]): 3.35
Tissue distribution (Mus musculus [16]): 1.59
Tissue distribution (Mus musculus [17]): 0.71
Tissue distribution (Mus musculus [18]): 0.01
Tissue distribution (Mus musculus [19]): 0.35
Tissue distribution (Mus musculus [20]): 0.04
Tissue distribution (Mus musculus [21]): 0.02
Tissue distribution (Mus musculus [22]): 0.58
Tissue distribution (Mus musculus [23]): 0.02
Tissue distribution (Mus musculus [24]): 0.009
Tissue distribution (Mus musculus [25]): 0.84
Tissue distribution (Mus musculus [26]): 0.02
Tissue distribution (Mus musculus [27]): 1.54
Tissue distribution (Mus musculus [28]): 0.53
Tissue distribution (Mus musculus [29]): 0.02
Tissue distribution (Mus musculus [30]): 0.01
Tissue distribution (Mus musculus [31]): 3.49
Tissue distribution (Mus musculus [32]): 0.54
Tissue distribution (Mus musculus [33]): 0.06
Tissue distribution (Mus musculus [34]): 0.01
Tissue distribution (Mus musculus [35]): 0.38
Tissue distribution (Mus musculus [36]): 0.07
Tissue distribution (Mus musculus [37]): 0.005
Tissue distribution (Mus musculus [38]): 0.02
Tissue distribution (Mus musculus [39]): 3.88
Tissue distribution (Mus musculus [40]): 0.05
Tissue distribution (Mus musculus [41]): 21.9
Tissue distribution (Mus musculus [42]): 0.01
Tissue distribution (Mus musculus [43]): 0.08
Tissue distribution (Mus musculus [44]): 0.004
SMILES: O=c1[nH]c(=O)n([C@H]2O[C@@H](CO)[C@H](O)[C@H]2F)cc1F

Tissue distribution (Mus musculus [1]): 1.41
Tissue distribution (Mus musculus [2]): 0.43
Tissue distribution (Mus musculus [3]): 0.14
Tissue distribution (Mus musculus [4]): 0.01
Tissue distribution (Mus musculus [5]): 0.06
Tissue distribution (Mus musculus [6]): 0.78
Tissue distribution (Mus musculus [7]): 0.27
Tissue distribution (Mus musculus [8]): 0.15
Tissue distribution (Mus musculus [9]): 0.01
Tissue distribution (Mus musculus [10]): 1.24
Tissue distribution (Mus musculus [11]): 0.04
Tissue distribution (Mus musculus [12]): 0.02
Tissue distribution (Mus musculus [13]): 0.04
Tissue distribution (Mus musculus [14]): 0.02
Tissue distribution (Mus musculus [15]): 1.91
Tissue distribution (Mus musculus [16]): 1.02
Tissue distribution (Mus musculus [17]): 0.38
Tissue distribution (Mus musculus [18]): 0.02
Tissue distribution (Mus musculus [19]): 0.17
Tissue distribution (Mus musculus [20]): 0.06
Tissue distribution (Mus musculus [21]): 0.04
Tissue distribution (Mus musculus [22]): 0.53
Tissue distribution (Mus musculus [23]): 0.06
Tissue distribution (Mus musculus [24]): 0.03
Tissue distribution (Mus musculus [25]): 1.6
Tissue distribution (Mus musculus [26]): 0.09
Tissue distribution (Mus musculus [27]): 1.43
Tissue distribution (Mus musculus [28]): 0.47 and 0.6
Tissue distribution (Mus musculus [29]): 0.05
Tissue distribution (Mus musculus [30]): 0.03
Tissue distribution (Mus musculus [31]): 3.54
Tissue distribution (Mus musculus [32]): 0.58
Tissue distribution (Mus musculus [33]): 0.18
Tissue distribution (Mus musculus [34]): 0.03
Tissue distribution (Mus musculus [35]): 0.27
Tissue distribution (Mus musculus [36]): 0.31
Tissue distribution (Mus musculus [37]): 0.01
Tissue distribution (Mus musculus [38]): 0.07
Tissue distribution (Mus musculus [39]): 1.82
Tissue distribution (Mus musculus [40]): 0.07
Tissue distribution (Mus musculus [41]): 23.2
Tissue distribution (Mus musculus [42]): 0.03
Tissue distribution (Mus musculus [43]): 0.33
Tissue distribution (Mus musculus [44]): 0.01
SMILES: O=c1[nH]c(=O)n([C@H]2O[C@@H](CO)[C@H](O)[C@H]2F)cc1Cl
